ChEMBL document CHEMBL3525980, “Compartmentalization and antiviral effect of efavirenz metabolites in blood plasma, seminal plasma, and cerebrospinal fluid” (Drug Metab Dispos, 2013)
Values after ≈ are worked out from the molar mass of the structure shown.

Experiments:
Cytochrome P450 2C8 = biological target: T1, Cytochrome P450 2C8 (Homo sapiens, UniProt P10632); assay: Drug metabolism of the compound assessed as CYP2C8 (unknown origin)-mediated formation of dihydroxylated metabolites with retention time of 1.92 mins at 5 uM by UPLC-MS/MS analysis; format: ADME; conditions: 0.032 h
T1 sequence (P10632 whole entry): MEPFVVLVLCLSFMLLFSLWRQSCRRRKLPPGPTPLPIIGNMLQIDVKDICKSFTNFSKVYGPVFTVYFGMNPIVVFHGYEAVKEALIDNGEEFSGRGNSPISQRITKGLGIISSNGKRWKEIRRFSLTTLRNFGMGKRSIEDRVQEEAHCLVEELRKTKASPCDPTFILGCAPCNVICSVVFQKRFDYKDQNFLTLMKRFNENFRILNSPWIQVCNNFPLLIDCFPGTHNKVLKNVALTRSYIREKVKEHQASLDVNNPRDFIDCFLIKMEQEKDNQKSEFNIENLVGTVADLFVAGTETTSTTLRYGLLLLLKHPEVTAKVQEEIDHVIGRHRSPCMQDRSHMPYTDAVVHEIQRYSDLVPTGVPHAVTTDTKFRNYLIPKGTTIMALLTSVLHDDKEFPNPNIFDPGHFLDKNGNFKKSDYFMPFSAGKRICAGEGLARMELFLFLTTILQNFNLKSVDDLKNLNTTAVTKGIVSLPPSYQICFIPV
Procedure, shortened: (§1)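 cDNA-expressed human CYPs (20 pmol/ml; panel 1A1–3A7) incubated with 5 μM substrate in 100 mM potassium phosphate, pH 7.4. 5-min equilibration at 37°C, then NADPH regenerating system, 60 min at 37°C. Acetonitrile stop, liquid–liquid extraction, UPLC-MS/MS detection of dihydroxylated products. Mean ± SD, n = 3.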

Liver microsome [1] = assay: Drug metabolism in human liver microsomes assessed as formation of metabolites with retention time of 1.92 mins at 20 uM by UPLC-MS/MS analysis; format: ADME; conditions: 0.032 h
Procedure, shortened: (§2)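 Substrate at 20 μM with pooled human liver microsomes (1 mg/mL) in 100 mM potassium phosphate, pH 7.4. 5-min equilibration at 37°C, then NADPH regenerating system added, 60 min at 37°C. Stopped with acetonitrile, liquid–liquid extracted (hexane:ethyl acetate), and dihydroxylated products read by UPLC-MS/MS at MRM m/z 346 > 262.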

[2] = Blood plasma concentration in human treated with 100 mg of efavirenz administered […] by UPLC-MS/MS analysis; format: ADME, cell-free
Procedure, shortened: (§3)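 Patient samples (subjects on once-daily EFV regimen; paired plasma/CSF from 13 participants) extracted and total metabolite levels quantified by UPLC-MS/MS. Fluorinated EFV analog used as internal standard. MRM detection, calibrated linear 0.5–500 ng/ml. Values reported as median (IQR).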

[3] = Seminal plasma protein binding in human treated with 100 mg of efavirenz administered every 4 hrs by ultrafiltration method; format: ADME, cell-free; conditions: male, read-out: PPB (converted)
Procedure, shortened: (§4)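 Ultrafiltration through 10-kDa membrane of 100 μl sample preincubated 1 h at 37°C, centrifuged at 37°C with filtrate collected every 15 min for 45 min and measured by UPLC-MS/MS. Free level at time zero back-extrapolated by linear regression. […]. For blood plasma, metabolites were spiked into blank plasma lots.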

[4] = Seminal plasma concentration in human treated with 100 mg of efavirenz administered every 4 hrs by UPLC-MS/MS analysis; format: ADME, cell-free; conditions: male
Cytochrome P450 2B6 [5] = biological target: T2, Cytochrome P450 2B6 (Homo sapiens, UniProt P20813); assay: Drug metabolism of the compound assessed as CYP2B6 (unknown origin)-mediated formation of metabolites with retention time of 1.92 mins at 5 uM by UPLC-MS/MS analysis; format: ADME; conditions: 0.032 h; procedure, shortened: as §1
T2 sequence (P20813 whole entry): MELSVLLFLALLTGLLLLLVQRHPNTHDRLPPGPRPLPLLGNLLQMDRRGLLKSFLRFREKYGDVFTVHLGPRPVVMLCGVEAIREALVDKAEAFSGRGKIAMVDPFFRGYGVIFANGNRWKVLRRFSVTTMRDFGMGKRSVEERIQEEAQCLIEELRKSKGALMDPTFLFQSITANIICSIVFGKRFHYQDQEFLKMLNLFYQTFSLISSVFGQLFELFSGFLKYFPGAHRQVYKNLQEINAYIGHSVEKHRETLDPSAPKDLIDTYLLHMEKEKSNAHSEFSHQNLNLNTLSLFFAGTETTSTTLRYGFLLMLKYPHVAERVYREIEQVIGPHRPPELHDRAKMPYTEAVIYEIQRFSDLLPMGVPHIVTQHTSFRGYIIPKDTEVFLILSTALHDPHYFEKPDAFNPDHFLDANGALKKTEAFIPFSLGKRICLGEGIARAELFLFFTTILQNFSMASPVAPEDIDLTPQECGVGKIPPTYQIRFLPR

[6] = tested on: Human immunodeficiency virus 1; assay: Antiviral activity against HIV1 expressing Env-green fluorescent fusion protein infected in PBMC assessed as inhibition of viral activity after 72 hrs by flow cytometry analysis; format: functional, organism-based; conditions: Human immunodeficiency virus 1, 72 h
Procedure, shortened: (§5)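 Activated CD4+ T cells from PBMCs (PHA 0.5 μg/ml, IL-2 100 U/ml, 3 days, 37°C) seeded at 1 × 10^5/well in RPMI + 50% FBS with IL-2. Compound in DMSO (<0.1%) added 3 h before spinoculation with single-round HIV-1 Env-GFP reporter virus. GFP read by flow cytometry after 72 h. Infectivity is fraction unaffected relative to virus-only and no-virus controls.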

[7] = Blood plasma protein binding in human treated with 100 mg of efavirenz administered every 4 hrs by ultrafiltration method; format: ADME, cell-free; conditions: read-out: PPB (converted); procedure, shortened: as §4
[8] = Fraction unbound in human seminal plasma treated with 100 mg of efavirenz administered every 4 hrs by ultrafiltration method; format: ADME; procedure, shortened: as §4
[9] = Ratio of drug level in seminal plasma to blood plasma in human treated with 100 mg of efavirenz administered every 4 hrs by UPLC-MS/MS analysis; format: ADME, cell-free; conditions: male
Cytochrome P450 2B6 [10] = biological target: T2, Cytochrome P450 2B6; assay: Drug metabolism of the compound assessed as CYP2B6 (unknown origin)-mediated formation of dihydroxylated metabolites with retention time of 1.56 mins at 5 uM by UPLC-MS/MS analysis; format: ADME; conditions: 0.026 h; procedure, shortened: as §1
Cytochrome P450 1A1 [11] = biological target: T3, Cytochrome P450 1A1 (Homo sapiens, UniProt P04798); assay: Drug metabolism of the compound assessed as CYP1A1 (unknown origin)-mediated formation of dihydroxylated metabolites with retention time of 1.56 mins at 5 uM by UPLC-MS/MS analysis; format: ADME; conditions: 0.026 h; procedure, shortened: as §1
T3 sequence (P04798 whole entry): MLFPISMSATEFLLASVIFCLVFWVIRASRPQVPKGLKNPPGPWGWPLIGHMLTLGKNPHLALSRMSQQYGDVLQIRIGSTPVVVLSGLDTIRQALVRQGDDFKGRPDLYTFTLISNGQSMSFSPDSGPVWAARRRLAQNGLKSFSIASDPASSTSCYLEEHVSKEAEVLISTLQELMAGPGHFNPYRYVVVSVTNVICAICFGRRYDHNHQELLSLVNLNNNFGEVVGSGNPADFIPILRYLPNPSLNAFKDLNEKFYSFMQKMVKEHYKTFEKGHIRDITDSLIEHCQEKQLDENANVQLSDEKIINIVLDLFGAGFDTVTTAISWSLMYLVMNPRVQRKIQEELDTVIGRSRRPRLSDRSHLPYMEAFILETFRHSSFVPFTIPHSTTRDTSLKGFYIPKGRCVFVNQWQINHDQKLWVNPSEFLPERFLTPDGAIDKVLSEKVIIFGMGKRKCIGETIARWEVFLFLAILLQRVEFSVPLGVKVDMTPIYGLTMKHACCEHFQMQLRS

[12] = Ratio of drug level in seminal plasma to blood plasma in human at 100 mg administered every 4 hrs by UPLC-MS/MS analysis; format: ADME, cell-free; conditions: male
Cytochrome P450 1A1 [13] = biological target: T3, Cytochrome P450 1A1; assay: Drug metabolism of the compound assessed as CYP1A1 (unknown origin)-mediated formation of dihydroxylated metabolites with retention time of 1.73 mins at 5 uM by UPLC-MS/MS analysis; format: ADME; conditions: 104 s; procedure, shortened: as §1
Liver microsome [14] = assay: Drug metabolism in human liver microsomes assessed as formation of metabolites with retention time of 1.73 mins at 20 uM by UPLC-MS/MS analysis; format: ADME; conditions: 104 s; procedure, shortened: as §2
Cytochrome P450 2B6 [15] = biological target: T2, Cytochrome P450 2B6; assay: Drug metabolism of the compound assessed as CYP2B6 (unknown origin)-mediated formation of dihydroxylated metabolites with retention time of 1.73 mins at 5 uM by UPLC-MS/MS analysis; format: ADME; conditions: 104 s; procedure, shortened: as §1
[16] = Drug level in human cerebrospinal fluid treated with 100 mg of efavirenz administered […] by UPLC-MS/MS analysis; format: ADME, tissue-based; conditions: read-out: Drug uptake; procedure, shortened: as §3
Liver microsome [17] = assay: Drug metabolism in human liver microsomes assessed as formation of dihydroxylated metabolites with retention time of 1.56 mins at 20 uM by UPLC-MS/MS analysis; format: ADME; conditions: 0.026 h; procedure, shortened: as §2
Plasma [18] = assay: Drug metabolism in human seminal plasma assessed as retention time treated with 100 mg of efavirenz administered every 4 hrs by UPLC-MS/MS analysis; format: ADME, cell-free
Plasma [19] = assay: Drug metabolism in human seminal plasma assessed as retention time of dihydroxylated metabolites treated with 100 mg of efavirenz administered every 4 hrs by UPLC-MS/MS analysis; format: ADME, cell-free
[20] = Blood plasma protein binding in human at 100 mg administered every 4 hrs by ultrafiltration method; format: ADME, cell-free; conditions: read-out: PPB (converted); procedure, shortened: as §4
Plasma [21] = assay: Total blood plasma concentration in human; format: ADME, cell-free
Plasma [22] = assay: Drug metabolism in human blood plasma assessed as formation of N- and O-linked glucuronidated metabolite at 100 mg administered every 4 hrs by UPLC-MS/MS analysis; format: ADME, cell-free
[23] = Drug level in human cerebrospinal fluid; format: ADME, tissue-based; procedure, shortened: as §3
[24] = Seminal plasma protein binding in human at 100 mg administered every 4 hrs by ultrafiltration method; format: ADME, cell-free; procedure, shortened: as §4
Plasma [25] = assay: Total seminal plasma concentration in human; format: ADME, cell-free
[26] = tested on: Human immunodeficiency virus 1; assay: Antiviral activity against HIV1; format: functional, organism-based; procedure, shortened: as §5
[27] = Drug metabolism in human seminal plasma assessed as formation of N- and O-linked glucuronidated metabolite at 100 mg administered every 4 hrs by UPLC-MS/MS analysis; format: ADME, cell-free

Row | Drug metabolism (Cytochrome P450 2C8) | Drug metabolism (Liver microsome [1]) | concentration [2] [ng/mL] | fraction unbound at 4 h [3] | concentration at 4 h [4] [ng/mL] | Drug metabolism (Cytochrome P450 2B6 [5]) | IC50 [6] [µg/mL] | fraction unbound at 4 h [7] | Cp(f) [8] [ng/mL] | Kp at 4 h [9] | concentration [16] [ng/mL] | Structure (SMILES) | also measured
1 | metabolite_detected | metabolite_detected | 8.84 | 0.619 | 10.2 | metabolite_detected | 0.0447 (≈ 0.135 µM) | 0.0038 | 6.55 | 188 | – | O=C1Nc2cc(O)c(Cl)cc2[C@@](C#CC2CC2)(C(F)(F)F)O1 | –
2 | – | metabolite_detected | 314 | 0.038 | 358 | metabolite_detected | 0.0422 (≈ 0.127 µM) | 0.0003 | 10.16 | – | 3.37 | O=C1Nc2c(O)cc(Cl)cc2[C@@](C#CC2CC2)(C(F)(F)F)O1 | Drug metabolism (Cytochrome P450 2B6 [10]): metabolite_detected; Drug metabolism (Cytochrome P450 1A1 [11]): metabolite_detected; Kp at 4 h [12]: 145; Drug metabolism (Cytochrome P450 1A1 [13]): metabolite_detected; Drug metabolism (Liver microsome [14]): metabolite_detected; Drug metabolism (Cytochrome P450 2B6 [15]): metabolite_detected; Drug metabolism (Liver microsome [17]): metabolite_detected
3 | – | – | 5.63 | 0.846 | 5.43 | – | 2.24 (≈ 6.44 µM) | 0.0039 | 4.04 | 209 | 0.375 | O=C1Nc2c(O)cc(Cl)cc2[C@@](C#CC2(O)CC2)(C(F)(F)F)O1 | Retention_time (Plasma [18]): 1.56 min; Retention time (Plasma [19]): 1.56 min
4 | metabolite_detected | metabolite_detected | – | – | – | metabolite_detected | 0.00036 (≈ 0.00114 µM) | – | – | – | – | O=C1Nc2ccc(Cl)cc2[C@@](C#CC2CC2)(C(F)(F)F)O1 [EFAVIRENZ] | fraction unbound at 4 h [20]: 0.0018; Cp (Plasma [21]): 2170 ng/mL; Drug metabolism (Plasma [22]): metabolite_detected; Drug uptake [23]: 19 ng/mL; PPB [24]: 95.1%; Cp (Plasma [25]): 95 ng/mL; IC50 [26]: 0.00051 µg/mL (≈ 0.00162 µM); Drug metabolism [27]: metabolite_detected
